Reference: ChEMBL document CHEMBL3272224, “Synthesis and hypotensive activity of N-alkyl-N"-cyano-N'-pyridylguanidines” (J Med Chem, 1978)
The source made the active and inactive calls. The calls are words filed in the database; no cut-off is given here.

Key:
[1] = Toxicity in po dosed Sprague-Dawley rat assessed as mortality after 7 days; format: organism-based; details: in vivo
Rattus norvegicus [2] = test: Hypotensive activity in spontaneously hypertensive Wistar-Okamoto rat assessed as maximum change in mean blood pressure at 2.5 mg/kg, po relative to control; format: functional
How it was run: (§1)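 Spontaneously hypertensive Wistar-Okamoto rats, five per dose, received compound orally, dissolved or suspended in 0.5% carboxymethylcellulose. Blood pressure was measured indirectly by tail cuff in restrained conscious rats before dosing and at 2, 4, 6, 8, 12 and 24 h. Maximum change was measured after a single administration and given as mean ± error.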

Rattus norvegicus [3] = test: Hypotensive activity in spontaneously hypertensive Wistar-Okamoto rat assessed as maximum change in mean blood pressure at 5 mg/kg, po relative to control; format: functional; how it was run: as §1
Rattus norvegicus [4] = test: Hypotensive activity in spontaneously hypertensive Wistar-Okamoto rat assessed as maximum change in mean blood pressure at 10 mg/kg, po relative to control; format: functional; how it was run: as §1
Rattus norvegicus [5] = test: Hypotensive activity in spontaneously hypertensive Wistar-Okamoto rat assessed as time required for persistence of hypotensive effect at 2.5 mg/kg, po; format: functional
How it was run: (§2)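 SHR (Wistar-Okamoto), five per dose, were given an oral dose in 0.5% carboxymethylcellulose. Indirect cuff pressure in restrained conscious rats was read before dosing and at 2, 4, 6, 8, 12 and 24 h. Duration (h) was scored while pressure remained 15 mmHg or more below the initial reading.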

Rattus norvegicus [6] = test: Hypotensive activity in spontaneously hypertensive Wistar-Okamoto rat assessed as time required for persistence of hypotensive effect at 5 mg/kg, po; format: functional; how it was run: as §2
Rattus norvegicus [7] = test: Hypotensive activity in spontaneously hypertensive Wistar-Okamoto rat assessed as time required for persistence of hypotensive effect at 10 mg/kg, po; format: functional; how it was run: as §2
Canis familiaris [8] = test: Hypotensive activity in conscious renal hypertensive dog assessed as maximum change in mean blood pressure at 2.5 mg/kg, po measured for 8 hrs relative to control; format: functional, Canis lupus familiaris
How it was run: (§3)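 Renal hypertensive dogs, conscious, dosed orally in soft gelatin capsules, three dogs per dose. Mean blood pressure was taken indirectly with an Arteriosonde, standing animals in a semi-insonorized room, just before dosing and then hourly for 8 h. Maximum change was measured after a single administration and given as mean ± error.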

Canis familiaris [9] = test: Hypotensive activity in conscious renal hypertensive dog assessed as maximum change in mean blood pressure at 5 mg/kg, po measured for 8 hrs relative to control; format: functional, Canis lupus familiaris; how it was run: as §3
Canis familiaris [10] = test: Hypotensive activity in conscious renal hypertensive dog assessed as maximum change in mean blood pressure at 10 mg/kg, po measured for 8 hrs relative to control; format: functional, Canis lupus familiaris; how it was run: as §3
Canis familiaris [11] = test: Hypotensive activity in conscious renal hypertensive dog assessed as time required for persistence of hypotensive effect at 2.5 mg/kg, po measured for 8 hrs; format: functional, Canis lupus familiaris
How it was run: (§4)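 Conscious renal hypertensive dogs received single oral doses in soft gelatin capsules, three per dose. Indirect standing blood pressure was read before dosing and hourly to 8 h. Duration (h) was the time the pressure stayed 15 mmHg or more below the initial value, which was taken as persistence of the hypotensive effect.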

Canis familiaris [12] = test: Hypotensive activity in conscious renal hypertensive dog assessed as time required for persistence of hypotensive effect at 5 mg/kg, po measured for 8 hrs; format: functional, Canis lupus familiaris; how it was run: as §4
Canis familiaris [13] = test: Hypotensive activity in conscious renal hypertensive dog assessed as time required for persistence of hypotensive effect at 10 mg/kg, po measured for 8 hrs; format: functional, Canis lupus familiaris; how it was run: as §4
Rattus norvegicus [14] = test: Toxicity in rat assessed as change in cardiac noradrenaline level at 0.1 mg/kg; format: organism-based, Heart; parameters: dose 0.1 mg/kg; details: in vivo
How it was run: (§5)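 Rats were given single or repeated (5 days) administration, and cardiac noradrenaline levels were measured.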

Rattus norvegicus [15] = test: Toxicity in rat assessed as change in cardiac noradrenaline level at 0.1 mg/kg for 5 days; format: organism-based, Heart; parameters: dose 0.1 mg/kg; details: in vivo, 120 h; how it was run: as §5
Rattus norvegicus [16] = organism: Rattus norvegicus; test: Toxicity in rat assessed as effect on contraction of nictitating membranes by preganglionic stimulation; format: organism-based, Nictitating membrane; details: in vivo
[17] = Toxicity in po dosed mouse assessed as mortality after 7 days; details: in vivo
Rattus norvegicus [18] = test: Hypotensive activity in po dosed spontaneously hypertensive Wistar-Okamoto rat assessed as dose required to cause 30 mmHg fall of blood pressure administered for 5 days; format: functional; details: 120 h, read-out: MED
Rattus norvegicus [19] = test: Hypotensive activity in spontaneously hypertensive Wistar-Okamoto rat assessed as maximum change in mean blood pressure at 0.01 mg/kg, po relative to control; format: functional; how it was run: as §1
Rattus norvegicus [20] = test: Hypotensive activity in spontaneously hypertensive Wistar-Okamoto rat assessed as maximum change in mean blood pressure at 0.05 mg/kg, po relative to control; format: functional; how it was run: as §1
Rattus norvegicus [21] = test: Hypotensive activity in spontaneously hypertensive Wistar-Okamoto rat assessed as maximum change in mean blood pressure at 0.1 mg/kg, po relative to control; format: functional; how it was run: as §1
Rattus norvegicus [22] = test: Hypotensive activity in spontaneously hypertensive Wistar-Okamoto rat assessed as time required for persistence of hypotensive effect at 0.01 mg/kg, po; format: functional; how it was run: as §2
Rattus norvegicus [23] = test: Hypotensive activity in spontaneously hypertensive Wistar-Okamoto rat assessed as time required for persistence of hypotensive effect at 0.05 mg/kg, po; format: functional; how it was run: as §2
Rattus norvegicus [24] = test: Hypotensive activity in spontaneously hypertensive Wistar-Okamoto rat assessed as time required for persistence of hypotensive effect at 0.1 mg/kg, po; format: functional; how it was run: as §2
Canis familiaris [25] = test: Hypotensive activity in conscious renal hypertensive dog assessed as maximum change in mean blood pressure at 0.05 mg/kg, po measured for 8 hrs relative to control; format: functional, Canis lupus familiaris; how it was run: as §3
Canis familiaris [26] = test: Hypotensive activity in conscious renal hypertensive dog assessed as maximum change in mean blood pressure at 0.1 mg/kg, po measured for 8 hrs relative to control; format: functional, Canis lupus familiaris; how it was run: as §3
Canis familiaris [27] = test: Hypotensive activity in conscious renal hypertensive dog assessed as maximum change in mean blood pressure at 0.25 mg/kg, po measured for 8 hrs relative to control; format: functional, Canis lupus familiaris; how it was run: as §3
Canis familiaris [28] = test: Hypotensive activity in conscious renal hypertensive dog assessed as time required for persistence of hypotensive effect at 0.05 mg/kg, po measured for 8 hrs; format: functional, Canis lupus familiaris; how it was run: as §4
Canis familiaris [29] = test: Hypotensive activity in conscious renal hypertensive dog assessed as time required for persistence of hypotensive effect at 0.1 mg/kg, po measured for 8 hrs; format: functional, Canis lupus familiaris; how it was run: as §4
Canis familiaris [30] = test: Hypotensive activity in conscious renal hypertensive dog assessed as time required for persistence of hypotensive effect at 0.25 mg/kg, po measured for 8 hrs; format: functional, Canis lupus familiaris; how it was run: as §4
Rattus norvegicus [31] = test: Hypotensive activity in po dosed spontaneously hypertensive Wistar-Okamoto rat relative to guancydine; format: functional
Felis catus = organism: Felis catus; test: Hypotensive activity in decerebrated cat; format: functional, organism-based

Compound | LD50 at 168 h [1] | minimal effective dose (Rattus norvegicus [18]) | Activity (Rattus norvegicus [19]) | Activity (Rattus norvegicus [20]) | Activity (Rattus norvegicus [21]) | Time (Rattus norvegicus [22]) | Time (Rattus norvegicus [23]) | Time (Rattus norvegicus [24]) | Activity (Canis familiaris [25]) | Activity (Canis familiaris [26]) | Time (Canis familiaris [28]) | Time (Canis familiaris [29]) | fold change (FC) (Rattus norvegicus [31]) | Activity (Felis catus) | also measured
CCC(C)(C)/N=C(/S)Nc1cccnc1 | 460 mg/kg | – | – | – | – | – | – | – | – | – | – | – | – | – | Activity (Rattus norvegicus [2]): -35 mmHg; Activity (Rattus norvegicus [3]): -47 mmHg; Activity (Rattus norvegicus [4]): -69 mmHg; Time (Rattus norvegicus [5]): 2 h; Time (Rattus norvegicus [6]): 2 h; Time (Rattus norvegicus [7]): >4 h; Activity (Canis familiaris [8]): -14 mmHg; Activity (Canis familiaris [9]): -28 mmHg; Activity (Canis familiaris [10]): -43 mmHg; Time (Canis familiaris [11]): 2 h; Time (Canis familiaris [12]): 2 h; Time (Canis familiaris [13]): 4 h
CC(C)(C)/N=C(/NC#N)Nc1cccnc1 | 278 mg/kg | 0.1 mg/kg | -26 mmHg | -37 mmHg | -72 mmHg | 4 h | 6 h | >8 h | -25 mmHg | -45 mmHg | 2 h | 4 h | 100 | Active | Activity (Rattus norvegicus [14]): Non-toxic; Activity (Rattus norvegicus [15]): Non-toxic; Activity (Rattus norvegicus [16]): Non-toxic; LD50 at 168 h [17]: > 1000 mg/kg; Activity (Canis familiaris [27]): -62 mmHg; Time (Canis familiaris [30]): 6 h
CCC(C)(C)/N=C(\NC#N)Nc1cccnc1 | – | 0.1 mg/kg | -27 mmHg | -72 mmHg | >-100 mmHg | 2 h | 4 h | 4 h | -41 mmHg | -69 mmHg | 4 h | >6 h | 100 | Active | –
